Reference: paper PMC3778312 (British Journal of Cancer, 2013)
Entries after “also recorded” stand apart in the source; their conditions may differ.

What was measured:
[1] = Phase 1 safety monitoring of PX-866 with docetaxel; assay type: in vivo, human
Summary of the method: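 Open-label dose escalation in cohorts of 6–9 patients at 4, 6 or 8 mg oral daily test compound plus docetaxel 75 mg m−2 IV every 21 days, with dexamethasone premedication. All patients receiving ≥1 dose had vital signs, labs and exams; AEs were graded by NCI CTCAE v4.02. DLTs included related grade ≥3 events, febrile grade 3/4 neutropenia, platelets <25 000 per μl and ANC <500 per μl for >7 days.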

PI-3Kβ = conditions: read-out: IC50 against PI-3Kβ; ref Wipf et al, 2004; cited from earlier work
PI3Kα = conditions: read-out: IC50 against PI3Kα; ref Wipf et al, 2004; cited from earlier work
advanced solid tumors = conditions: ref Hong et al, 2012, cited from earlier work
[2] = test system: HT29 colon cancer xenografts; conditions: single agent; ref Ihle et al, 2005; Koul et al, 2010; cited from earlier work
[3] = PX-866 with docetaxel, 43 patients
[4] = Total, all PX-866 doses + docetaxel, N=43

C=CCN(/C=C1/C(=O)O[C@H](COC)[C@@]2(C)C1=C(O)C(=O)C1=C2[C@H](OC(C)=O)C[C@]2(C)C(=O)CC[C@@H]12)CC=C [PX-866]
Treatment-emergent AE: Asthenia ([1]; PX-866 8 mg + docetaxel, N=23): 6 (26) N (%) | Treatment-emergent AE: Bone pain ([1]; PX-866 8 mg + docetaxel, N=23): 5 (22) N (%) | Treatment-emergent AE: Constipation ([1]; PX-866 8 mg + docetaxel, N=23): 8 (35) N (%) | Treatment-emergent AE: Cough ([1]; PX-866 8 mg + docetaxel, N=23): 3 (13) N (%) | Treatment-emergent AE: Decreased appetite ([1]; PX-866 8 mg + docetaxel, N=23): 10 (44) N (%) | Treatment-emergent AE: Dehydration ([1]; PX-866 8 mg + docetaxel, N=23): 11 (48) N (%) | Treatment-emergent AE: Diarrhoea ([1]; PX-866 8 mg + docetaxel, N=23): 18 (78) N (%) | Treatment-emergent AE: Dizziness ([1]; PX-866 8 mg + docetaxel, N=23): 4 (17) N (%) | Treatment-emergent AE: Dysgeusia ([1]; PX-866 8 mg + docetaxel, N=23): 3 (13) N (%) | Treatment-emergent AE: Epistaxis ([1]; PX-866 8 mg + docetaxel, N=23): 4 (17) N (%) | Treatment-emergent AE: Fatigue ([1]; PX-866 8 mg + docetaxel, N=23): 13 (57) N (%) | Treatment-emergent AE: Hypokalemia ([1]; PX-866 8 mg + docetaxel, N=23): 6 (26) N (%) | Treatment-emergent AE: Nausea ([1]; PX-866 8 mg + docetaxel, N=23): 16 (70) N (%) | Treatment-emergent AE: Neutropenia ([1]; PX-866 8 mg + docetaxel, N=23): 6 (26) N (%) | Treatment-emergent AE: Oedema peripheral ([1]; PX-866 8 mg + docetaxel, N=23): 7 (30) N (%) | Treatment-emergent AE: Oropharyngeal pain ([1]; PX-866 8 mg + docetaxel, N=23): 5 (22) N (%) | Treatment-emergent AE: Pyrexia ([1]; PX-866 8 mg + docetaxel, N=23): 6 (26) N (%) | Treatment-emergent AE: Stomatitis ([1]; PX-866 8 mg + docetaxel, N=23): 4 (17) N (%) | Treatment-emergent AE: Vomiting ([1]; PX-866 8 mg + docetaxel, N=23): 14 (61) N (%) | Treatment-emergent AEs, frequency by severity: Grade 1 ([1]; PX-866 8 mg + docetaxel, N=23): 84 (50) N (%) | Treatment-emergent AEs, frequency by severity: Grade 2 ([1]; PX-866 8 mg + docetaxel, N=23): 62 (37) N (%) | Treatment-emergent AEs, frequency by severity: Grade 3 ([1]; PX-866 8 mg + docetaxel, N=23): 15 (9) N (%) | Treatment-emergent AEs, frequency by severity: Grade 4 ([1]; PX-866 8 mg + docetaxel, N=23): 8 (5) N (%) | Treatment-emergent AEs, frequency by severity: Grade 5 ([1]; PX-866 8 mg + docetaxel, N=23): 0 (0) N (%) | dose-limiting toxicities ([1]; PX-866 4, 6, 8 mg daily with docetaxel 75 mg m^−2): No dose-limiting toxicities; also recorded: No DLTs | tolerability ([1]; PX-866 and docetaxel): well tolerated | gastrointestinal disorders, PX-866-related [1, 3]: 83.7% | study drug-related diarrhoea, patients [1, 3]: 76.7% | Grade 3/4 AE related to PX-866: diarrhoea ([1]; PX-866 with docetaxel, N=43): 3 N | Grade 3/4 AE related to PX-866: nausea ([1]; PX-866 with docetaxel, N=43): 2 N | SAEs considered related to study treatment ([1]; PX-866 with docetaxel, N=43): 17 | patients who experienced serious AEs ([1]; PX-866 with docetaxel, N=43): Twenty | treatment-emergent AE neutropenia ([1]; PX-866 with docetaxel, N=43): 40% | treatment-emergent AE peripheral oedema ([1]; PX-866 with docetaxel, N=43): 40% | treatment-emergent AE vomiting ([1]; PX-866 with docetaxel, N=43): 51% | Treatment-emergent AE: Alopecia [1, 4]: 12 (28) N (%) | Treatment-emergent AE: Anaemia [1, 4]: 13 (30) N (%) | Treatment-emergent AE: Arthralgia [1, 4]: 7 (16) N (%) | Treatment-emergent AE: Asthenia [1, 4]: 11 (26) N (%) | Treatment-emergent AE: Bone pain [1, 4]: 9 (21) N (%) | Treatment-emergent AE: Constipation [1, 4]: 13 (30) N (%) | Treatment-emergent AE: Cough [1, 4]: 10 (23) N (%) | Treatment-emergent AE: Decreased appetite [1, 4]: 15 (35) N (%) | Treatment-emergent AE: Dehydration [1, 4]: 15 (35) N (%) | Treatment-emergent AE: Diarrhoea [1, 4]: 33 (77) N (%) | Treatment-emergent AE: Dizziness [1, 4]: 7 (16) N (%) | Treatment-emergent AE: Dysgeusia [1, 4]: 8 (19) N (%) | Treatment-emergent AE: Epistaxis [1, 4]: 7 (16) N (%) | Treatment-emergent AE: Fatigue [1, 4]: 26 (61) N (%) | Treatment-emergent AE: Hypokalemia [1, 4]: 9 (21) N (%) | Treatment-emergent AE: Nausea [1, 4]: 25 (58) N (%) | Treatment-emergent AE: Neutropenia [1, 4]: 17 (40) N (%) | Treatment-emergent AE: Oedema peripheral [1, 4]: 17 (40) N (%) | Treatment-emergent AE: Oropharyngeal pain [1, 4]: 7 (16) N (%) | Treatment-emergent AE: Pyrexia [1, 4]: 11 (26) N (%) | Treatment-emergent AE: Stomatitis [1, 4]: 9 (21) N (%) | Treatment-emergent AE: Vomiting [1, 4]: 22 (51) N (%) | Treatment-emergent AEs, frequency by severity: Grade 1 [1, 4]: 152 (51) N (%) | Treatment-emergent AEs, frequency by severity: Grade 2 [1, 4]: 102 (34) N (%) | Treatment-emergent AEs, frequency by severity: Grade 3 [1, 4]: 28 (9) N (%) | Treatment-emergent AEs, frequency by severity: Grade 4 [1, 4]: 18 (6) N (%) | Treatment-emergent AEs, frequency by severity: Grade 5 [1, 4]: 0 (0) N (%) | RP2D of PX-866 in combination ([1]; daily, with docetaxel 75 mg m^−2 IV every 21 days): 8 mg | deaths on study ([1]; two after progressive disease, one pneumonia unrelated to either study drug): three | IC50 (PI-3Kβ): 88 ± 27 nM | IC50 (PI3Kα): 39 ± 21 nM | single-agent MTD (advanced solid tumors; previously determined, daily): 8 mg | time PX-866 may be given safely (advanced solid tumors): over 1 year | best response per RECIST 1.1: stable disease, share of evaluable patients (advanced solid tumors; single-agent PX-866, week 6): over 50% | recommended phase 2 dose (RP2D), single agent (advanced solid tumors; single-agent PX-866): 8 mg daily | tumour growth [2]: delays tumour growth
